High-throughput results as filed in PubChem.
HKDC1 inhibitor = HKDC1 hexokinase inhibitors, primary screen, biochemical, fluorescence, uHTS; Q2TB90; recombinant HKDC1, G6PDH/diaphorase resazurin coupled fluorescence; 340,000 compounds, 0.16% hits; inhibition, % at 20 µM;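 active = inhibition above about 35% when tested at 20 µM, limit read from the data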;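 also: plate controls were DMSO wells with enzyme for no effect and DMSO wells lacking enzyme for full effect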
Target sequence (Q2TB90 whole entry, looked up): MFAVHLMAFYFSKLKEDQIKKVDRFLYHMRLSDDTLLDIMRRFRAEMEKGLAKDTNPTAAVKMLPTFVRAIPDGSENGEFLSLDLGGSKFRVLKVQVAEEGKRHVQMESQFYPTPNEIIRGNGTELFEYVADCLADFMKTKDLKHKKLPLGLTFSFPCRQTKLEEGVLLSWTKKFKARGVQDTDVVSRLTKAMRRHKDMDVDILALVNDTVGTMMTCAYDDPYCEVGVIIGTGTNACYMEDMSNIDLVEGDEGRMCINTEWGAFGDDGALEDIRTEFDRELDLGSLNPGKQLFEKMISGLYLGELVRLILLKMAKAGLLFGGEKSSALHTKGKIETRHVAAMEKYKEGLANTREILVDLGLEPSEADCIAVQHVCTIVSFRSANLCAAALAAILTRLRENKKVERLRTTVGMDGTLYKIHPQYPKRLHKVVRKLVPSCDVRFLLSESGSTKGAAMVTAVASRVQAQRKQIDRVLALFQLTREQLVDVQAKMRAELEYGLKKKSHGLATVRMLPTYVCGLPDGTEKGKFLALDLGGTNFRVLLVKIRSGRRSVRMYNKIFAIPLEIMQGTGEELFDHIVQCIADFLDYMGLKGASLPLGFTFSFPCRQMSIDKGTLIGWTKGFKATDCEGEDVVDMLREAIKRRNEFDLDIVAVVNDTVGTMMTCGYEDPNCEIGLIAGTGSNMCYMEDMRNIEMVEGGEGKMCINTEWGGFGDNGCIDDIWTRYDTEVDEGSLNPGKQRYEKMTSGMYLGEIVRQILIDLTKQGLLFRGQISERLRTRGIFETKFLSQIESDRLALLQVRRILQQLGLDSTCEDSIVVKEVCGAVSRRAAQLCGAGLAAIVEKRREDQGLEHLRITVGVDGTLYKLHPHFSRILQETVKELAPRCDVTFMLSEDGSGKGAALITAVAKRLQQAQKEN
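Test system: recombinant HKDC1 (HK5) hexokinase enzyme, produced in-house / Doses: 20 µM test compound, 1% DMSO / Timing: 90 min, room temperature / Detection: G6PDH/diaphorase-coupled fluorescence, 1 mM NADP, 100 µM resazurin, 525/613 nm / Control set: DMSO wells with and without enzyme mix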
Diaph act CS = compounds boosting diaphorase resazurin reduction – biochemical, uHTS, resorufin fluorescence, counter-screen for diaphorase-coupled primary assays, primary screen. Diaphorase/resazurin coupled assay, 16 min; hits give high values; 1 = vehicle wells, 0 = NADH-free wells. activation factor at 20 µM. 190,000 compounds, 0.005% hits. AID 1229, 2008;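 active = diaphorase activity raised at least twofold by the compound at 20 µM; inactive = activation factor below 2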
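Measured by – red resorufin fluorescence at 544/590 nm excitation/emission · Test system – Clostridium kluyveri diaphorase, purified enzyme · Incubation – reaction time 16 min, room temperature · Buffer or medium – 50 mM HEPES pH 7.4 with 4.542 mM MgCl2, 0.005% Tween 20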
Diaph inh CS = diaphorase inhibitors and chemical oxidizers, primary screen, counter-screen for diaphorase-coupled primary assays, biochemical, uHTS, resorufin fluorescence | diaphorase resazurin-to-resorufin fluorescence, NADH, 16 min; bacterial (C. kluyveri) enzyme, not human | inhibition, % at 20 µM | 190,000 compounds, 0.69% hits;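 active = primary screen inhibition at 20 µM above a set limit, cut at about 50% in these data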;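 also: plate controls were DMSO with full reaction for no effect and wells lacking NADH for full effect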
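Benchmarks: positive control wells lacking NADH, neutral wells with DMSO only. System: bacterial diaphorase enzyme (C. kluyveri). Input: 0.14 U/mL diaphorase, enzyme working solution. Detection: resorufin fluorescence, excitation 544 nm, emission 590 nm. Times: 16-min room-temperature incubation before reading.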
G6PDH counter = L. mesenteroides G6PDH inhibitors, counter-screen for G6PDH-coupled screening assays, biochemical, Leuconostoc mesenteroides enzyme | glucose-6-phosphate dehydrogenase [Leuconostoc mesenteroides] | 200,000 compounds, 0.12% hits | inhibition, % at 5 µM | Purified L. mesenteroides G6PDH, diaphorase/resazurin coupled fluorescence, 45 min; in the data active = inhibition above about 50%
PfG6PD inh = PfG6PD enzyme inhibitors, primary screen, biochemical, fluorescence intensity, uHTS; PfGluPho enzyme, NADPH resazurin-diaphorase fluorescence; inhibition, % at 20 µM; 350,000 compounds, 0.78% hits; AID 504690, 2011;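 active = inhibition reaching at least a set limit at 20 µM in the primary screen, cut at about 59% in these data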;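 also: 0% = DMSO wells with substrate and 100% = DMSO wells lacking glucose-6-phosphate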
HKDC1 act conf2 = HKDC1 hexokinase activators, confirmation, biochemical, single concentration; inhibition, % at 20 µM; shares compounds with HKDC1 inhibitor; recombinant HKDC1, G6PDH/diaphorase resazurin fluorescence; hits give low values; AID 504708, 2011; 740 compounds, 14% hits;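 active = inhibition at or below a set negative limit, negative inhibition meaning the enzyme was activated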
Active calls of the source: *; / = no result shown. Sampled rows, rich in hits. Any-hit rate of the full collection: about 1.2%.

SMILES | HKDC1 inhibitor | Diaph act CS | Diaph inh CS | G6PDH counter | PfG6PD inh | HKDC1 act conf2
Cc1ccc(NC(=O)CN2C(=O)S/C(=C\c3cccn3-c3cccc(C(=O)O)c3)C2=O)c(C)c1 | 33 | 0.9 | 15 | 2 | -40 | -23
Cn1nc(-c2ccccc2)nc1-c1ccccc1 | -9 | / | / | / | 6 | /
COc1ccccc1-n1c(SC)nc2c(sc(=S)n2-c2ccccc2)c1=O | -2 | / | / | / | -5 | /
Cc1ccc2nc3c(cc(C(=O)NCc4ccco4)c(=N)n3Cc3ccco3)c(=O)n2c1 | 0 | / | / | 5 | 28 | /
COc1ccc([C@@H]2C[C@H](c3ccccc3)Oc3cc(OC)c(OC)c(OC)c32)cc1 | 37* | / | / | / | 18 | -1
CC(=O)c1cccc(NS(=O)(=O)c2ccc3c(c2)N(C(C)=O)CCO3)c1 | -1 | / | / | / | -18 | /
Fc1cccc(F)c1/C=N/NC(=S)Nc1cccnc1 | -13 | 0.9 | 9 | -3 | -6 | /
Cc1ccc(C(=O)/C=C/c2cc(Br)cc(Br)c2O)o1 | 36* | / | / | / | -8 | 9
CSc1nc2c(c(=O)[nH]c(=O)n2C)n1Cc1ccccc1Cl | 0 | / | / | / | 11 | /
COc1ccc(C2=CC3=C(Br)C(=O)C(C)(OC(=O)C4CCCC4)C(=O)C3=CO2)cc1 (stereo unspecified) | 53* | / | / | / | 16 | -18
Cn1nccc1C(=O)N1CCN(c2cccc(Cl)c2)CC1 | 39* | / | / | / | 14 | -29
O=C(NC1CCN(C(=O)Nc2ccc(F)cc2)CC1)c1cccc(F)c1 | -3 | / | / | / | 12 | /
NC(CSC(c1ccccc1)(c1ccccc1)c1cccc2ccccc12)C(=O)O (stereo unspecified) | 35* | / | / | / | 49 | 3
CC(=O)NC1C(=O)N(CCN2CCOCC2)c2ccc(C)cc21 (stereo unspecified) | 86* | / | / | / | 17 | 70
COc1cccc(Nc2ncnc3c2cnn3-c2cccc(C)c2)c1 | 2 | 0.7 | 28 | -2 | 45 | /
c1ccc(NC2=Nc3cccc4cccc2c34)cc1 | -1 | 0.9 | 12 | -3 | 48 | /
COc1cccc(N2CCN(C(=O)c3ccc(-c4ccccc4)cc3)CC2)c1 | 4 | / | / | / | 13 | /
CCCOc1ccc(Cl)cc1/C=C1/C(=O)ON=C1C | 5 | / | / | / | 10 | /
CCOC(=O)c1[nH]c2ccccc2c1N=CN(C)C | -8 | / | / | / | -4 | /
O=S(=O)(O)c1cc(O)c2ccc(Nc3ccccc3)cc2c1 | 50* | / | / | / | 15 | 16
C=CCc1cccc2cc(C(=O)O)c(=O)oc12 | 5 | 0.9 | 7 | 3 | -3 | /
Cc1cc(C)c2c(=O)[nH]cnc2n1 | 64* | 1 | 3 | 5 | 25 | -14
COc1cccc(NC(=O)C(Cc2ccccc2)n2cccc2)c1 (stereo unspecified) | 0 | / | / | / | 5 | /
COc1ccc(C)cc1N(C(=O)c1ccc(C#N)cc1)C1=NC(C)(C)CS1 | 0 | / | / | / | -9 | /
Cc1ccc2nc(-c3ccc(SCC(=O)O)nc3)[nH]c2c1 | 15 | 0.9 | 14 | 4 | 26 | /
SMILES | HKDC1 inhibitor | Diaph act CS | Diaph inh CS | G6PDH counter | PfG6PD inh | HKDC1 act conf2
Cc1cccc(N=C2NN=C(c3c(C)[nH]c4ccccc34)CS2)c1 | -41 | 0.8 | 20 | 11 | 28 | -18
Cn1c2ccccc2c(=O)c2c(=O)n(-c3ccccc3)c(C3CCCCC3)nc21 | 43* | 0.8 | 15 | -2 | 7 | 18
COC(=O)CCC(=O)OC1(C)C(=O)C2=CN(Cc3ccc4c(c3)OCO4)C(c3ccc(OC)cc3)=CC2=C(Br)C1=O (stereo unspecified) | 40* | / | / | / | 67* | -5
COc1cc(NC(=O)c2cnc(N)s2)cc(C(=O)Nc2cccc(C(F)(F)F)c2)c1 | 59* | / | / | / | 35 | 41
CCOC(=O)c1c(C)[nH]c(C2=NNC(=Nc3ccccc3OC)SC2)c1C | -165 | 0.9 | 13 | -4 | 5 | -86*
COc1ccc(C)cc1NC(=O)CNC(C)C(=O)Nc1cc(Cl)ccc1Cl (stereo unspecified) | 2 | 0.9 | 12 | -4 | 16 | /
O=C(CSc1n[nH]c(-c2cccnc2)n1)Nc1ccc([N+](=O)[O-])cc1Br | 46* | / | / | / | 26 | 56
CCn1c(C)nc2cc(C(=O)N/N=C/c3cccc(O)c3O)ccc21 | -1 | 0.3 | 72* | 49 | -10 | /
CCOC(=O)NN1C(=O)c2ccccc2NC1c1ccc(OC)c(OC)c1 (stereo unspecified) | -6 | 1 | 3 | 4 | -1 | /
CCc1ccc(S(=O)(=O)/N=C2/C=C(Sc3ncn[nH]3)C(=O)c3ccccc32)cc1 | 71* | 0.5 | 48 | 52* | 107* | 73
Cc1ccc(-n2nc(C)c(C(=O)N3CCN(C(=O)c4ccco4)CC3)c2-n2cccc2)cc1 | -3 | / | / | / | -6 | /
COC1=C/C(=C/c2c(N)n3nc(-c4ccc(C)cc4)sc3nc2=O)C=CC1=O | 22 | 0.8 | 21 | 15 | -15 | /
CSCCC(NC(=O)c1cccc(C)c1)C(=O)OCN1C(=O)c2ccccc2C1=O (stereo unspecified) | -6 | / | / | / | 1 | /
Cc1cccc(NC(=O)c2sc3nc(-c4ccc(F)cc4)cn3c2C)n1 | -7 | 0.9 | 7 | 4 | 23 | /
CCCC(=O)N1CCN(Cc2ccc3c(c2)OCO3)CC1 | -57 | 0.9 | 6 | 9 | -25 | -3
Cn1c2ccccc2c(=O)c2c(=O)n(C3CCCCCC3)c(C3CCCCC3)nc21 | 35 | 0.7 | 27 | 2 | 37 | 2
CC(Nc1ncnc2sccc12)c1ccccc1 (stereo unspecified) | 6 | / | / | / | 15 | /
Cc1ccc2c(c1)/C(=C/c1ccc(F)cc1)C(=O)N2 | 23 | / | / | / | 13 | /
Clc1ccc(C2=NNC(=NCc3ccc4c(c3)OCO4)SC2)cc1 | -17 | 1 | 3 | -26 | 44 | /
Cc1cccc(N=C2NN=C(c3ccc4c(c3)OCCO4)CS2)c1 | -62 | 0.9 | 12 | 4 | 12 | -19
N#Cc1c(SCC(=O)Nc2nc3ccc(Br)cc3s2)sc2c(O)cc(=O)[nH]c12 | 34 | / | / | / | 1 | 45
CCn1c(=O)c2c(nc3n2CCN3c2ccccc2)n(C)c1=O | 2 | 1.1 | -8 | -3 | -1 | /
Cc1cc(SCC(=O)N/N=C/c2ccc(O)c(O)c2O)c(C)cc1Br | 45* | 1 | 0 | -6 | -5 | 8
CCOc1ccc(-n2c(C)cc(C(=O)CCl)c2C)cc1 | 35 | 0.9 | 10 | -2 | 8 | 28
COc1ccc(C(=O)NNC(=O)c2ccccn2)cc1 | -12 | 0.8 | 16 | 11 | 13 | /
